Test results published in ChEMBL document CHEMBL1123757, “Selective thromboxane synthetase inhibitors and antihypertensive agents. New derivatives of 4-hydrazino-5H-pyridazino[4,5-b]indole, 4-hydrazinopyridazino[4,5-a]indole, and related compounds” (J Med Chem, 1987).

Legend:
Cavia porcellus [1] = test: Effect on thromboxane synthetase activity (ex vivo) at 100 mg/kg expressed as percent increase in TXB2; format: functional
How it was run: (§1)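 Fasted male or female guinea pigs (250–300 g, five per group) dosed orally in normal saline or saline with 0.2% (carboxymethyl)cellulose/1.0% Tween 80; controls given vehicle. Under ether, cardiac blood collected into 3.8% citrate. PRP adjusted to […] and aggregation induced by ADP (second wave) or AA, read by absorbance aggregometry. PGE2 and TXB2 measured by RIA.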

Rattus norvegicus [2] = test: Antihypertensive activity in spontaneously hypertensive rats (SHR) measured by percentage fall in arterial pressure (AP) at 25 mg/kg administered intraperitoneally at 24 h; format: functional, Artery; conditions: route intraperitoneal
How it was run: (§2)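 Unanesthetized Okamoto-strain SHR, male and female, 8 weeks old, 300–350 g, systolic pressure ≥190 mmHg, heart rate 400–650 beats/min; five animals per dose. Given ip at 2.5 mL/kg, dissolved or suspended in normal saline or saline with 0.2% (carboxymethyl)cellulose and 1.0% Tween 80. Tail AP and CR recorded by mechanical transduction at set times; reported as percentage fall from control.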

Rattus norvegicus [3] = test: Antihypertensive activity in spontaneously hypertensive rats (SHR) measured by percentage fall in arterial pressure (AP) at 5 mg/kg administered intraperitoneally at 1 h; format: functional, Artery; conditions: route intraperitoneal; how it was run: as §2
Homo sapiens [4] = organism: Homo sapiens; test: In vitro inhibition of platelet aggregation induced by PGH-2 (PRP incubated for 60 minutes at 37 degree C) at 10e-5 M; format: functional; conditions: 1 h
How it was run: (§3)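 Human venous blood anticoagulated with 3.8% sodium citrate (1:9). PRP from centrifugation at 800 rpm for 10 min at room temperature. Count adjusted with PPP to […]. Compound in saline with 10% ethylene glycol is added to PRP and incubated at 37 °C before the agonist. Agonists: ADP 2×10^-5 M, AA 0.6 mM, PGH2 2.8 μM, adrenaline 0.6 μM. Born absorbance aggregometry; n = 5.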

[5] = Effect on PGI-2 release from rat aortic tissue at a final concentration of 10e -4 for an incubation time of 30 minutes; format: functional
How it was run: (§4)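 Female Wistar rats (200–220 g) received heparin 200 IU/kg ip and were killed 10 min later. Aortic pieces of about 25 mm² were washed in ice-cold oxygenated Krebs–Henseleit buffer, then incubated in 1 mL buffer at 37 °C. Compound at 10^-4 M final was added 10 min before tissue transfer. PGI2 release was read as antiaggregatory activity of the incubate on ADP (2×10^-6 M)-induced human PRP aggregation and by 6-keto-PGF1α RIA. n = 4.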

Homo sapiens [6] = organism: Homo sapiens; test: In vitro inhibition of platelet aggregation induced by AA (PRP incubated for 60 minutes at 37 degree C) at 10e-5 M; format: functional; conditions: 1 h; how it was run: as §3
Rattus norvegicus [7] = test: Percent fall in systolic blood pressure, directly measured on carotid (iv on the jugular vein) of spontaneously hypertensive rats at 1 mg/kg after 15 minutes; format: functional, Artery
How it was run: (§5)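 Anesthetized (sodium pentobarbital, 70 mg/kg) male and female Okamoto SHR, 8 weeks old, 300–350 g. Given iv into the jugular vein in normal saline. Arterial pressure and cardiac rhythm are recorded directly from the carotid by polygraph at set times after dosing. Each is expressed as percent change from the pre-dose control value.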

Rattus norvegicus [8] = test: Percent fall in systolic blood pressure, directly measured on carotid (iv on the jugular vein) of spontaneously hypertensive rats at 1 mg/kg after 5 minutes; format: functional, Artery; how it was run: as §5
Rattus norvegicus [9] = test: Antihypertensive activity in spontaneously hypertensive rats (SHR) measured by percentage fall in cardiac rhythm (CR) at 25 mg/kg administered intraperitoneally at 24 h; format: functional, Heart; conditions: route intraperitoneal; how it was run: as §2
Homo sapiens [10] = organism: Homo sapiens; test: In vitro inhibition of platelet aggregation induced by DD (PRP incubated for 5 minutes at 37 degree C) at 10e-5 M; format: functional; how it was run: as §3
[11] = Acute toxicity in mice was expressed as lethal dose; format: organism-based; conditions: mouse, in vivo
How it was run: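 Swiss male mice, 20 ± 2 g, dosed ip at four or more dose levels. LD50 calculated 7 days after drug administration by probit analysis (Miller and Tainter).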

Rattus norvegicus [12] = test: Percent increase in cardiac rhythm, directly measured on carotid (iv on the jugular vein) of spontaneously hypertensive rats at 1 mg/kg after 30 minutes; format: functional, Heart; how it was run: as §5
Rattus norvegicus [13] = test: Antihypertensive activity in spontaneously hypertensive rats (SHR) measured by percentage fall in arterial pressure (AP) at 5 mg/kg administered intraperitoneally at 24 h; format: functional, Artery; conditions: route intraperitoneal; how it was run: as §2
Rattus norvegicus [14] = test: Antihypertensive activity in spontaneously hypertensive rats (SHR) measured by percentage fall in arterial pressure (AP) at 1 mg/kg administered intraperitoneally at 1 h; format: functional, Artery; conditions: route intraperitoneal; how it was run: as §2
Cavia porcellus [15] = test: Ex vivo inhibition of platelet aggregation induced by AA at 100 mg/kg; format: functional; how it was run: as §1
Rattus norvegicus [16] = test: Antihypertensive activity in spontaneously hypertensive rats (SHR) measured by percentage fall in cardiac rhythm (CR) at 5 mg/kg administered intraperitoneally at 5 h; format: functional, Heart; conditions: route intraperitoneal
How it was run: (§6)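 Conscious SHR (Okamoto strain), 8 weeks old, male and female, 300–350 g, systolic BP ≥190 mmHg, CR 400–650 beats/min. Given ip or po at 2.5 mL/kg in normal saline or saline with 0.2% (carboxymethyl)cellulose and 1.0% Tween 80. Tail AP and CR recorded by mechanical transduction at 1, 3, 5 and 24 h, five animals per dose. Effect expressed as % fall versus control.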

Rattus norvegicus [17] = test: Percent fall in systolic blood pressure, directly measured on carotid (iv on the jugular vein) of spontaneously hypertensive rats at 1 mg/kg after 30 minutes; format: functional, Artery; how it was run: as §5
Homo sapiens [18] = organism: Homo sapiens; test: In vitro inhibition of platelet aggregation induced by adrenaline at 10e-5 M; format: functional; how it was run: as §3
Rattus norvegicus [19] = test: Antihypertensive activity in spontaneously hypertensive rats (SHR) measured by percentage fall in cardiac rhythm (CR) at 25 mg/kg administered perorally at 3 h; format: functional, Heart; conditions: route oral; how it was run: as §6
Rattus norvegicus [20] = test: Antihypertensive activity in spontaneously hypertensive rats (SHR) measured by percentage fall in cardiac rhythm (CR) at 5 mg/kg administered intraperitoneally at 1 h; format: functional, Heart; conditions: route intraperitoneal; how it was run: as §6
Rattus norvegicus [21] = test: Antihypertensive activity in spontaneously hypertensive rats (SHR) measured by percentage fall in arterial pressure (AP) at 1 mg/kg administered intraperitoneally at 3 h; format: functional, Artery; conditions: route intraperitoneal; how it was run: as §2
Rattus norvegicus [22] = test: Antihypertensive activity in spontaneously hypertensive rats (SHR) measured by percentage fall in cardiac rhythm (CR) at 1 mg/kg administered intraperitoneally at 1 h; format: functional, Heart; conditions: route intraperitoneal; how it was run: as §2
Rattus norvegicus [23] = test: Antihypertensive activity in spontaneously hypertensive rats (SHR) measured by percentage fall in arterial pressure (AP) at 25 mg/kg administered perorally at 5 h; format: functional, Artery; conditions: route oral
How it was run: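 Oral dosing at 2.5 mL/kg to unanesthetized male and female Okamoto-strain SHR (8 weeks old, 300–350 g, systolic pressure ≥190 mmHg, heart rate 400–650 beats/min), five per dose. Vehicle was normal saline or saline with 0.2% (carboxymethyl)cellulose and 1.0% Tween 80. AP measured on the tail by mechanical transduction at set times; expressed as percentage fall from control.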

Rattus norvegicus [24] = test: Antihypertensive activity in spontaneously hypertensive rats (SHR) measured by percentage fall in cardiac rhythm (CR) at 25 mg/kg administered perorally at 5 h; format: functional, Heart; conditions: route oral; how it was run: as §6
[25] = Effect on PGI-2 release from rat aortic tissue at a final concentration of 10e -4 for an incubation time of 25 minutes; format: functional; how it was run: as §4
Rattus norvegicus [26] = test: Antihypertensive activity in spontaneously hypertensive rats (SHR) measured by percentage fall in cardiac rhythm (CR) at 25 mg/kg administered intraperitoneally at 3 h; format: functional, Heart; conditions: route intraperitoneal; how it was run: as §2

COc1ccc2[nH]c3c(NN)nncc3c2c1.Cl
inhibition in vivo at 100 mg/kg (Cavia porcellus [1]): 95% | Decrease in AP (Rattus norvegicus [2]): 10% | Decrease in AP (Rattus norvegicus [3]): 50% | inhibition at 10 µM (Homo sapiens [4]): 100% | Inhibition [5]: 35% | inhibition at 10 µM (Homo sapiens [6]): 100% | Decrease in blood pressure (Rattus norvegicus [7]): 40% | Decrease in blood pressure (Rattus norvegicus [8]): 30% | Decrease in CR (Rattus norvegicus [9]): 38% | inhibition at 10 µM (Homo sapiens [10]): 100% | LD50 [11]: 225 mg/kg | Increase (Rattus norvegicus [12]): 12% | Decrease in AP (Rattus norvegicus [13]): 9% | Decrease in AP (Rattus norvegicus [14]): 32% | inhibition in vivo at 100 mg/kg (Cavia porcellus [15]): 100% | Decrease in CR (Rattus norvegicus [16]): -6% | Decrease in blood pressure (Rattus norvegicus [17]): 40% | inhibition at 10 µM (Homo sapiens [18]): 100% | Decrease in CR (Rattus norvegicus [19]): -14% | Decrease in CR (Rattus norvegicus [20]): -9% | Decrease in AP (Rattus norvegicus [21]): 5% | Decrease in CR (Rattus norvegicus [22]): 9% | Decrease in AP (Rattus norvegicus [23]): 34% | Decrease in CR (Rattus norvegicus [24]): -14% | Inhibition [25]: 45% | Decrease in CR (Rattus norvegicus [26]): 19%
